Results pooled from the literature.
Protocols differ between the studies behind these lines.

N#Cc1c(-c2ccc(Cl)cc2Cl)c(C(N)=S)c(N)n(N)c1=O — inhibition zone (Saccharomyces cerevisiae; microbial growth, well diffusion; ATCC9763; 500 µg/mL): 11 mm
CCOc1ccc(-c2c(Cc3ccc(OC)cc3)[nH]/c(=N/C(=O)C34CC5CC(CC(C5)C3)C4)n2C)cc1OC — IC50 (Hepatitis B virus; viral replication, inhibitor; HePAD38): 10900 nM
O=C(NC(=S)Nc1nccs1)c1ccco1 — IC50 (Leishmania tropica; parasite growth, resazurin; promastigote): 12400 nM
Nc1ccc(/C=C/C(=O)N2CCc3c(oc4c(-c5ccc(F)cc5)cc(-c5ccc(C(=O)N6CCOCC6)nn5)cc34)C2)cn1 — IC50 (PANC-1; cell growth or viability, CCK-8; 72 h): > 20000 nM
C=CC(=O)NC1CCN(c2ncc3ncnc(Nc4ccc(Oc5ccc6c(c5)ncn6C)c(C)c4)c3n2)CC1 — EC50 (NUGC-4; cell growth or viability): 14.4 nM
CCCCCCCCCCCCCCCCOP(=O)([O-])OCC[N+](C)(C)C — IC50 (Leishmania tropica; parasite growth, resazurin; promastigote): 2120 nM
N#Cc1c(-c2ccc(OCc3ccccc3)cc2)c(C(N)=O)c(N)n(N)c1=O — inhibition zone (Saccharomyces cerevisiae; microbial growth, well diffusion; ATCC9763; 500 µg/mL): 16 mm
Nc1ccc(/C=C/C(=O)N2CCc3c(oc4c(-c5ccc(F)cc5)cc(-c5ccc(C(=O)N6C[C@@H]7[C@H](C6)C7(F)F)nn5)cc34)C2)cn1 — IC50 (PANC-1; cell growth or viability, CCK-8; 72 h): > 20000 nM
N#Cc1c(-c2ccc(OCc3ccccc3)cc2)c(C(N)=S)c(N)n(N)c1=O — inhibition zone (Saccharomyces cerevisiae; microbial growth, well diffusion; ATCC9763; 500 µg/mL): 17 mm
O=C(NC(=S)Nc1cccc(O)c1)c1cccs1 — IC50 (Leishmania tropica; parasite growth, resazurin; promastigote): 480 nM
CC(=O)Oc1ccc(-c2c(C(N)=O)c(N)n(N)c(=O)c2C#N)cc1 — inhibition zone (Saccharomyces cerevisiae; microbial growth, well diffusion; ATCC9763; 500 µg/mL): 9 mm
Cc1c(C(=O)O)ccc2c3n(nc12)[C@@H]1[C@H](C3)N(CC2CC2)[C@@]2(C(=O)Nc3cc(Cl)ccc32)[C@H]1c1cccc(Cl)c1F — IC50 (NUGC-4; cell growth or viability, resazurin): 12 nM
